Screening data deposited in PubChem BioAssay by several laboratories.
Most compounds without a hit are left out; they make up all but 3.3% or so of the library.
HTR2A ag: mouse HTR2A agonism via beta-arrestin recruitment; CHO-K1 mHTR2A beta-arrestin complementation, luminescence; percent of 30 µM serotonin response; AID 624169; 360,000 tested, 0.66% active; P35363; activation, % at 7.6 µM;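 active means activation above a run cutoff, the mean activation of all tested compounds plus 3 SD, cut at about 14% in these data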
Target sequence (P35363 whole entry, looked up): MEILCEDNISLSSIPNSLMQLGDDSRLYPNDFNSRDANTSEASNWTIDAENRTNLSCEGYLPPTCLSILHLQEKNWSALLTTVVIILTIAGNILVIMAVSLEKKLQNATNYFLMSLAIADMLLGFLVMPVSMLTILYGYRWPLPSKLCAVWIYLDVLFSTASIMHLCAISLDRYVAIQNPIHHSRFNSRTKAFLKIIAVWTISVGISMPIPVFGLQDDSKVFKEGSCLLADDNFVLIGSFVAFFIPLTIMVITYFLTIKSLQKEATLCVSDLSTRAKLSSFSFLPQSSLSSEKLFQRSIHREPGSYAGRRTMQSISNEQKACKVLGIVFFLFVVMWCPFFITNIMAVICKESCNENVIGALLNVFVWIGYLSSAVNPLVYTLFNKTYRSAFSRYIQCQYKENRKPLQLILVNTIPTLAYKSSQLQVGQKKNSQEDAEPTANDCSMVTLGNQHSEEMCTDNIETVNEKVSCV
Arrestin-AP2 inh: human beta-arrestin and AP2 interaction inhibition | FITC-arrestin peptide / GST-AP2 beads, flow cytometry; AP2 beta2 appendage carries R879A mutation | 340,000 tested, 0.31% active | inhibition, % at 10 µM;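 active means inhibition above a set limit, near 3 SD of compounds lacking own fluorescence, cut at about 54% in these data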
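System: GST-AP2 R879A glutathione beads. Medium: PBS with 0.05% Tween 20 and 0.1% BSA. Also added: FITC-arrestin peptide, 50 nM. Incubation: 12 min plus 1 h, RT. Measured by: high-throughput flow cytometry of beads, ex 488, em 535 nm. Evaluation: percent drop in bead-associated FITC signal.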
sPLA2-III inh: Inhibits HGIII-sPLA2 liposome hydrolysis, primary screen; Q9NZ20; QFRET BODIPY PC-A2 liposome hydrolysis, fluorescence; inhibition, % at 12.2 µM; 370,000 tested, 0.56% active;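 active means inhibition above mean plus 3 SD of compounds lying within the high and low control bounds, cut at about 19% in these data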
CendR NRP1 mod: NRP-1/CendR interaction modulation. O14786. FAM-RPARPAR peptide binding to NRP-1, fluorescence polarization. inhibition, % at 25 µM. 360,000 tested, 0.85% active;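 active means inhibition or corrected inhibition above about 18%, plus a signal ratio from 0.5 to 1.5, limit read from the data, passing the limit was not always enough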
M18AAP inhibitor: blocks P. falciparum M18 aspartyl aminopeptidase; 290,000 tested, 1.2% active; inhibition, % at 7.35 µM; recombinant PfM18AAP, H-Glu-NHMec fluorogenic cleavage;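 active means inhibition above the campaign mean inhibition over all tested compounds plus 3 SD, cut at about 28% in these data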
Lipid droplet: hepatic lipid droplet formation modulation; 240,000 tested, 0.4% active; AML12 mouse hepatocytes, oleate lipid droplets, BODIPY imaging; inhibition, % at 6.5 µM;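 active means lipid droplet intensity inhibited by at least 50%, with more than 500 cells counted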
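Test system: AML12 hepatocytes (mouse); reagent: oleate loading, 100 µM; dosing: one dose, 6.5 µM compound; incubation: overnight exposure; signal: fluorescence imaging, 20x objective, two fields per well; read-out basis: % inhibition of corrected integrated BODIPY droplet signal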
hGIII sPLA2 conf: human GIII-sPLA2 inhibition, confirmation | shares compounds with sPLA2-III inh | recombinant hGIII-sPLA2, BODIPY PC-A2 QFRET fluorescence | inhibition, % at 12.2 µM | 2,000 tested, 34% active;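 active means mean inhibition across triplicates above the hit cutoff set in the earlier primary screen, cut at about 19% in these data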
BODIPY interf: counter-screen for HGIII-sPLA2 inhibitors: 535nm fluorescence interference; shares compounds with sPLA2-III inh; BODIPY FL product fluorescence interference, QFRET; inhibition, % at 12.2 µM; 2,000 tested, 8.5% active; AID 743282;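 active means average inhibition above the solvent-only control mean plus 3 SD, cut at about 6% in these data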
BODIPY interf DR: counter-screen for HGIII-sPLA2 inhibitors: 535nm fluorescence interference, dose response; shares compounds with sPLA2-III inh; BODIPY FL product fluorescence interference, cell-free; IC50, µM; 240 tested, under 10 active; AID 743455;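 active means IC50 at or below 10 µM; inactive means IC50 above 10 µM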
Hits are given with their value; n = inactive; x = not tested or not shown.

SMILES	HTR2A ag	Arrestin-AP2 inh	sPLA2-III inh	CendR NRP1 mod	M18AAP inhibitor	Lipid droplet	hGIII sPLA2 conf	BODIPY interf	others
COC(=O)[C@]12C[C@H](CC(=O)N3CCCC3)C(=O)N(Cc3ccccc3)C1=C[C@H](C(C)C)O[C@@H]2C1CC1	x	x	n	x	x	x	x	x
Cn1cc(CCOCc2ccccn2)c2ccccc21	x	x	n	x	x	x	x	x
CS(=O)(=O)Oc1ccc(/C=N/NC(=O)c2ccncc2)cc1	n	n	19	n	n	n	n	n
O=C1OC(c2ccccc2)(c2ccc3cc(O)ccc3c2)c2ccccc21 (configuration not stated)	n	n	n	n	x	x	x	x
CC(C)CNC(=O)CN(C)S(=O)(=O)c1ccc(F)cc1	n	n	22.2	n	n	n	n	n
CCCCn1c(-c2csc(CC)c2)n[nH]c1=S	n	n	20	n	n	n	25	n
COc1ccc(/C=C/C(=O)NC(=S)NNC(=O)c2ccco2)cc1	n	n	25	n	n	n	53	n	BODIPY interf DR=n
COc1cccc(-c2csc(NNC(=O)c3cccs3)n2)c1	n	n	23	n	n	n	45	7.3
Cc1ccn2c(Nc3ccccc3C)c(-c3ccccn3)nc2c1	n	n	20.8	n	n	n	30.1	n	BODIPY interf DR=n
Cc1ccc(-c2sc(C(=O)NN)c(C)c2C#N)cc1	n	n	24.2	n	n	n	n	n
COc1ccccc1OCC(=O)Nn1c(=S)[nH]c2ncccc2c1=O	n	n	24.3	n	n	n	n	n
C[C@H]1[C@@H](OC(=O)Nc2cccc(Cl)c2)CC[C@@]23CCCN2C(=O)CCC[C@@H]13	x	x	n	x	x	x	x	x
C[C@@H]1CN(C(=O)OC(C)(C)C)CCN1c1ccc(N2CCN(Cc3ccccc3)[C@@H](C)C2)c(C#N)c1	x	x	n	x	x	x	x	x
CC(C)Nc1nc(NC(N)=S)nc(NC(C)C)n1	n	n	21.6	n	n	n	20.2	n
CC1(C)CCCN(C(=O)c2ccc3c(c2NCCO)C(=O)c2ccccc2C3=O)C1	n	n	26.5	27.5	n	98.3	35.5	n	BODIPY interf DR=n
CCc1n[nH]c(=S)n1/N=C/c1cc(Br)c(O)c(OC)c1	n	n	n	n	n	n	x	x
CCn1c(-c2csc3c2CCCC3)n[nH]c1=S	n	n	29	n	n	n	30	n	BODIPY interf DR=n
Cc1cc(NS(=O)(=O)c2ccc(N3C(=O)C4C5C=CC(C5)C4C3=O)cc2)nc(C)n1 (configuration not stated)	n	n	21	n	n	n	n	n
O=C(OCC#CCSc1nnc(-c2cccc(F)c2)o1)c1ccc(F)cc1	x	x	n	x	x	x	x	x
Oc1ccccc1N=Nc1nc(-c2ccccc2)c(-c2ccccc2)[nH]1	n	n	28	n	n	n	n	16
CC(C)Cn1c(/C=N/Nc2nc3ccccc3[nH]2)nc2ccccc21	n	n	29	n	n	n	39	n
CCc1nc(SCC(=O)Nc2nnc(C(C)C)s2)n[nH]1	n	n	n	n	x	x	x	x
C=CCn1c(-c2ccc(N)cc2)nc2ccccc21	n	n	n	n	n	x	x	x
Cc1[nH]nc(N=CC2=C(O)CC(c3ccco3)CC2=O)c1-c1ccccc1 (configuration not stated)	n	n	n	n	n	x	x	x
COC(=O)[C@H](CC(C)C)N1Cc2nnn(Cc3ccc(C)cc3)c2-c2cc(F)ccc2S1(=O)=O	x	x	n	x	x	x	x	x
SMILES	HTR2A ag	Arrestin-AP2 inh	sPLA2-III inh	CendR NRP1 mod	M18AAP inhibitor	Lipid droplet	hGIII sPLA2 conf	BODIPY interf	others
COC(=O)C1=C(C)N(Cc2ccc(C(F)(F)F)cc2)C(=NCc2ccc(C(F)(F)F)cc2)NC1c1cccc(F)c1 (configuration not stated)	x	x	n	x	x	x	x	x
Cc1ccccc1Nc1nc(N)nc(CCl)n1	n	n	19.6	n	n	n	n	n
COc1ccc(Nc2n[nH]c(C)c2[N+](=O)[O-])cc1	n	n	n	n	n	n	x	x
C=CCn1c(-c2csc3c2CCC(C)C3)n[nH]c1=S (configuration not stated)	n	n	21	n	n	n	20	n
COc1ccc(Cn2cc3c(-c4ccc(F)cc4)nnc-3c3cc(OC)c(OC)cc32)cc1	n	n	n	n	n	n	x	x
O=C(N/N=C/c1ccc(Cl)cc1)c1n[nH]c2c1CCCC2	n	n	21.3	n	n	n	n	n
COc1ccccc1CNC(=O)CCNC(=O)c1ccco1	n	n	n	n	x	x	x	x
COc1cccc(NC(=O)c2cc3ccccc3oc2=O)c1	n	n	n	n	n	n	x	x
CCN1C(=O)[C@H]2[C@@H](c3ccc(OC)cc3)N[C@]3(CCCN(Cc4ccc(F)cc4)C3=O)[C@H]2C1=O	n	x	n	n	x	x	x	x
CS(=O)(=O)Nc1ccc(-c2cnc3cccnn23)cc1	n	x	n	n	x	x	x	x
O=C(C[n+]1cccc(C(=O)Nc2ccccc2)c1)c1ccc(Cl)cc1	n	x	n	n	x	x	x	x
S=c1[nH]nc(-c2ccc(Cl)cc2)n1-c1ccc2c(c1)OCCO2	n	n	20.7	n	n	n	31.7	n	BODIPY interf DR=n
COC(=O)C[C@H]1CC[C@@H](NC(=O)Nc2c(C)noc2C)[C@@H](CO)O1	n	x	n	n	x	x	x	x
COc1ccc(/C=C/C(=O)NC(=S)NNC(=O)c2ccco2)cc1OC	n	n	20	n	n	n	25	n
Cc1ccc(NC(=S)c2ccc(N(C)C)cc2)cc1	n	n	24.9	n	n	n	n	n
Cc1ccc(CNc2ccc3c(c2)ncn3C)cc1	n	n	n	n	n	n	x	x
Oc1ccc(NC(=S)Nc2ccccc2)cc1	n	n	n	n	n	n	x	x
CCOC(=O)N1CCC(N2CCCC(C(=O)c3cc(C)c(OC)c(C)c3)C2)CC1 (configuration not stated)	n	n	n	n	n	n	x	x
O=S(=O)(O)c1cc(Cl)cc(N=Nc2ccc(O)cc2O)c1O	n	n	49	n	x	x	n	n
C/C(=N\NC(=S)NC1CCCCC1)c1ccc(C#N)cc1	n	n	26	n	n	n	n	n
COC(=O)C(C)(C)ONC(=O)Nc1ccccc1Br	n	n	21	n	n	n	n	n
CCCCC(=O)Nc1c2c(nn1-c1cccc(C)c1C)CS(=O)(=O)C2	n	n	20	n	n	n	n	n
COc1ccc(NC(=S)c2ccc(N(C)C)cc2)cc1	n	x	19.8	n	n	n	n	n
